# Assay outcomes from PubChem BioAssay.
# Most compounds without a hit are left out; they make up all but 3.2% or so of the library.
# TRPML3 ag – agonists of human TRPML3 channel | HEK293 TRPML3-YFP, Fluo-8 calcium fluorescence; 100% = the carbachol control signal | activation, % at 3 µM | hit rate 0.29% among 220,000;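 active = activation above its plate's cutoff, the mean activation of the plate's test wells plus 3 SD, cut at about 12% in these data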
# Target sequence (Q8TDD5 whole entry, looked up): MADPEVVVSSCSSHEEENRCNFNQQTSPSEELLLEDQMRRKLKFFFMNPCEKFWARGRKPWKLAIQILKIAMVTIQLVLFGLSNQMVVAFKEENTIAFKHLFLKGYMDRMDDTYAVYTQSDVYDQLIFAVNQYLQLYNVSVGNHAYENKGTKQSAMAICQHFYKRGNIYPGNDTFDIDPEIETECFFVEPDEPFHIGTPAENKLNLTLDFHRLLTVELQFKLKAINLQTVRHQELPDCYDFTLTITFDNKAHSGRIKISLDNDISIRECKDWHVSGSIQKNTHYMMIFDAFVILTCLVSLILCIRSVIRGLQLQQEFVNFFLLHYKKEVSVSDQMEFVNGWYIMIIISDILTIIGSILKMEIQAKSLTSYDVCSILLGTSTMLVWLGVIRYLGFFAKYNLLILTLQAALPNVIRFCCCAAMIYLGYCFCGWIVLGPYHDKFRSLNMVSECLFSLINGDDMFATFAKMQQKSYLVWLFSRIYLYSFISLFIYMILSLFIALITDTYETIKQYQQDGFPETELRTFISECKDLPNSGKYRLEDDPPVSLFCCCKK
#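 Test system: HEK293 cells stably carrying human TRPML3-YFP; Doses: single dose, 3 µM final nominal compound, 0.3% DMSO final; Schedule: dye loading 1 h 37 °C then 30 min ambient, 125 s read; Technique: Fluo-8 calcium fluorescence; Benchmarks: high control carbachol 87 µM, low control DMSO.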
# GPR7 antagonist – human neuropeptides B/W receptor 1 antagonism. GPR7-expressing cells, fluorescence antagonist assay. AID 1861. P48145. inhibition, % at 4.4 µM. hit rate 1.1% among 290,000; in the data active = inhibition above about 16%, passing the limit was not always enough;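 also: cells stimulated with the agonist NPW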
# CHO parental Ca – signal in parental CHO cells, OX1R antagonist counter-screen; AID 463079; parental CHO-K1, ATP-induced calcium, Fluo-8 fluorescence; hit rate 0.63% among 330,000; inhibition, % at 5.6 µM;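 active = inhibition above that plate's mean sample inhibition plus 3 SD, cut at about 26% in these data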
#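 Test system: parental CHO cells; detection: calcium-sensitive Fluo-8 fluorescence; evaluation: percent inhibition of calcium signal; also added: ATP as calcium-mobilizing challenge; repeats: one well per compound; control set: ATP-challenged DMSO wells low, unchallenged DMSO wells high; compound: single nominal dose of 5.6 µM per compound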
# OX1R antag-1 – blocks the human orexin 1 receptor | O43613 | CHO/OX1R cells, Fluo-8 calcium fluorescence, orexin A | inhibition, % at 5 µM | hit rate 0.43% among 330,000 | AID 434989;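 active = inhibition above its plate's threshold, mean inhibition of all tested compounds on the plate plus 3 SD, cut at about 37% in these data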
# OX1R antag-2 – antagonists of human orexin 1 receptor (OX1R) | O43613 | OX1R-expressing cells, FRET antagonist read-out | inhibition, % at 6.6 µM | hit rate 1.8% among 330,000 | AID 485270; in the data active = inhibition mostly above about 38%, no sharp cut-off; inactive = mostly below about 40%
# zfTRPN1 agonist – agonists of zebrafish TRPN1 channel; HEK293 zebrafish TRPN1-YFP, Fluo-8 calcium fluorescence; 100% = response to 87 µM carbachol; activation, % at 3 µM; hit rate 0.18% among 220,000;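 active = activation above its plate's cutoff, the mean activation of test wells on that plate plus 3 SD, cut at about 19% in these data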
#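 Assay system: Zebrafish TRPN1-YFP in HEK293 cells | Incubation: Dye loading 1 h at 37 °C, then 30 min room temperature | Measured by: Kinetic Fluo-8 fluorescence, ex 470-495, em 515-575 nm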
# A number is an active result; i = inactive; nt = not tested or not shown.
SMILES,TRPML3 ag,GPR7 antagonist,CHO parental Ca,OX1R antag-1,OX1R antag-2,zfTRPN1 agonist
CCn1c(SCC(=O)Nc2nc3ccc(C)cc3s2)nc2c(c1=O)SC(C)C2 (centres undefined),i,i,45,59,81,i
CCOc1cc(CNCCSc2nnnn2C)cc(Br)c1OCc1ccccc1,i,i,66,51,i,i
N=c1c(C(=O)NCCN2CCOCC2)cc2c(=O)n3ccccc3nc2n1Cc1ccc(F)cc1,nt,i,i,i,60,nt
CC(C)[C@H](NC(=O)c1ccccc1F)C(=O)NC1CCCCCCC1,nt,nt,i,i,i,nt
O=C(/C=C/c1cccc([N+](=O)[O-])c1)NCc1cccnc1,i,i,i,i,72,i
CC(NS(=O)(=O)c1ccc(Cl)cc1)C(=O)N1CCOCC1 (centres undefined),nt,i,i,i,i,nt
Cc1ccc(OCCOc2ccc(Br)cc2)c([N+](=O)[O-])n1,i,i,i,i,i,i
CCn1c(SCc2cccc(F)c2)nnc1-c1ccncc1,nt,i,nt,nt,nt,nt
CCOC(=O)/C=C1/N(C)c2ccccc2C1(C)C,i,i,i,i,i,i
O=C(Cn1nc(-c2ccc3c(c2)OCCO3)ccc1=O)Nc1ccc(-n2cnnn2)cc1,i,i,29,i,i,i
O=C(Nc1ccccc1C(=O)Nc1nnc(C(F)(F)F)s1)c1ccccc1,i,i,59.4,54.0,72.1,i
CCCNC(=O)c1ccccc1NS(=O)(=O)c1ccc(OC)c(OC)c1,i,i,i,i,i,i
COc1ccccc1CNS(=O)(=O)c1ccc(-n2cnnn2)c(OC)c1,nt,i,i,i,i,nt
S=C(NC1CCCC1)N1CCN(C/C=C/c2ccccc2)CC1,i,i,i,i,i,i
CCN(CC)c1ccc2c(-c3ccc(S(=O)(=O)O)cc3S(=O)(=O)[O-])c3ccc(=[N+](CC)CC)cc-3oc2c1,nt,69.5,74.9,92.8,i,nt
C=CCn1c(=O)[nH]c2nc3cc(N=CN(C)C)c(C)cc3nc2c1=O,i,i,i,i,73,27
CCOc1cc(/C=N/NC(=O)CCn2nnc3ccccc32)ccc1O,i,i,i,i,46,i
CCCCCCCCCCCCCCCC[n+]1ccc(/C=N/O)cc1,i,i,80,58,i,i
CCCCCCCC(=O)Oc1ccc(C(=O)Nc2cc(C)on2)cc1,nt,i,i,i,i,nt
Cc1ccnc(NC(=O)c2ccc(S(=O)(=O)NCc3ccco3)cc2)c1,nt,nt,i,i,i,nt
CCCCn1c(N)c(N(CCOC)C(=O)C2CCN(C(=O)c3ccc(F)cc3)CC2)c(=O)[nH]c1=O,nt,nt,i,i,i,nt
CC(=O)Nc1ccc(SCCC2CCCCN2C)cc1 (centres undefined),nt,i,i,i,i,nt
CCc1cc(C(=O)Nc2nc(-c3ccccn3)cs2)sc1C,nt,nt,i,i,i,nt
O=C(O)C1CSCN1S(=O)(=O)c1cccc2nsnc12 (centres undefined),nt,nt,i,i,41,nt
C/C(=N\NC(=O)CCc1c(C)n[nH]c1C)c1ccc([N+](=O)[O-])cc1,i,i,i,i,i,i
SMILES,TRPML3 ag,GPR7 antagonist,CHO parental Ca,OX1R antag-1,OX1R antag-2,zfTRPN1 agonist
NC(=O)c1ccsc1NC(=O)COC(=O)Cc1c[nH]c2ccccc12,nt,nt,i,i,i,nt
CC(=O)N(C)c1ccc(OCC(O)Cn2c3ccc(Cl)cc3c3cc(Cl)ccc32)cc1 (centres undefined),i,i,67.4,i,i,i
COC(=O)c1cc(NC(=O)Nc2ccccc2)ccc1Cl,i,i,49,i,i,i
COc1c(/C=C2\SC(=Nc3ccccc3Cl)NC2=O)cccc1[N+](=O)[O-],nt,i,i,i,68,nt
Cc1csc(NC(=O)c2cc3c(s2)-c2ccccc2OC3)n1,i,i,i,i,69,i
O=[N+]([O-])c1cccc(-c2cnc3ccccc3n2)c1,i,i,i,i,i,i
CC1(C)Cc2c(sc(NC(=O)COc3cccc4ccccc34)c2C#N)C(C)(C)N1,i,i,82,i,i,i
COc1ccc(OC)c(NC(=O)COC(=O)C2CCN(C(=O)c3ccc(Cl)cc3)CC2)c1,i,i,i,i,i,i
Cc1ccc(S(=O)(=O)O/N=C2\CCCc3ccccc32)cc1,i,i,i,i,i,i
Cc1cc2ccccn2c1C(=O)c1ccncc1,i,i,i,i,32.2,i
C=CCc1ccc(OCC(O)CO)c(OC)c1 (centres undefined),i,i,i,i,i,i
COCCNC(=O)C(c1ccc(O)cc1)N(Cc1cccs1)C(=O)CCC(=O)Nc1ccccn1 (centres undefined),nt,i,i,i,i,nt
OCC1(Cc2ccccc2)CCN(CCCC2CCCC2)CC1,i,i,i,i,i,i
O=C(CSc1ncccn1)NCc1cccc(Cl)c1,i,i,i,i,i,i
O=C(NC1CCCCC1)C1CCCN1S(=O)(=O)c1ccc(F)cc1 (centres undefined),nt,i,i,i,i,nt
CCOc1ccccc1N1CCN(C(=O)NCc2ccc(Cl)cc2)CC1,nt,i,i,i,i,nt
COc1ccc(CN(C)C(=O)c2ccc(NS(=O)(=O)c3ccccc3)cc2)c(OC)c1,nt,nt,i,i,i,nt
O=C(COC(=O)c1cnccn1)c1ccc([N+](=O)[O-])cc1,i,i,i,i,44.0,i
Cc1ccccc1NC(=O)CCS(=O)(=O)c1cccc2nonc12,nt,i,i,i,55.0,nt
CCN(CC)c1ccc(/C=C/c2cc(-c3ccccc3)c3ccccc3n2)cc1,i,i,38,i,i,i
Cc1ccc(C(=O)N/C(=C\c2ccc(-c3cccc([N+](=O)[O-])c3)o2)C(=O)NC(C)(C)C)cc1,i,i,i,i,74,i
Cc1cccc(NC(=O)CSCC(=O)N2CCN(c3cccc(C(F)(F)F)c3)CC2)c1,nt,nt,i,i,30.1,nt
COc1cc(NC(=O)c2cc3c(C)nc4ccccc4c3o2)cc(OC)c1OC,i,i,i,i,i,i
Cc1ccc2c(c1)c1c3n2CCN(C(=O)C2CC2)C3CCC1 (centres undefined),i,i,i,i,i,i
COc1ccc(C2=C(N)c3ccccc3C2=O)cc1,i,i,i,i,44.7,i
SMILES,TRPML3 ag,GPR7 antagonist,CHO parental Ca,OX1R antag-1,OX1R antag-2,zfTRPN1 agonist
COCCN1C(=O)c2ccc(C(=O)Nc3nccs3)cc2C1=O,i,i,i,i,46,i
COC(=O)c1c(-c2ccc(OC)cc2)sc2cc3c(cc12)OCO3,nt,nt,i,i,i,nt
CCCCNS(=O)(=O)CCNCc1ccco1,nt,nt,i,i,i,nt
O=[N+]([O-])c1ccccc1Nc1nc(-c2cccnc2)cs1,nt,i,i,i,60,nt
COCCCn1[nH]c2c3c(ccc2c1=O)C(=O)c1ccccc1C3=O,i,i,i,i,75,i
Cc1ccc2c(c1)COc1c3ccc(C(=O)NCCO)cc3nn1-2,nt,nt,i,i,61,nt
CC(Sc1nc(N)cc(=O)[nH]1)C(=O)Nc1sc2c(c1C#N)CCCC2 (centres undefined),i,i,34,i,i,i
